{
  "source": "ChEMBL document CHEMBL3407407",
  "about": "“New mimetic peptides inhibitors of Αβ aggregation. Molecular guidance for rational drug design” (Eur J Med Chem, 2015)",
  "key": {"[1]": {"target": "Amyloid-beta precursor protein (Homo sapiens) (UniProt P05067)", "sequence (P05067 whole entry)": "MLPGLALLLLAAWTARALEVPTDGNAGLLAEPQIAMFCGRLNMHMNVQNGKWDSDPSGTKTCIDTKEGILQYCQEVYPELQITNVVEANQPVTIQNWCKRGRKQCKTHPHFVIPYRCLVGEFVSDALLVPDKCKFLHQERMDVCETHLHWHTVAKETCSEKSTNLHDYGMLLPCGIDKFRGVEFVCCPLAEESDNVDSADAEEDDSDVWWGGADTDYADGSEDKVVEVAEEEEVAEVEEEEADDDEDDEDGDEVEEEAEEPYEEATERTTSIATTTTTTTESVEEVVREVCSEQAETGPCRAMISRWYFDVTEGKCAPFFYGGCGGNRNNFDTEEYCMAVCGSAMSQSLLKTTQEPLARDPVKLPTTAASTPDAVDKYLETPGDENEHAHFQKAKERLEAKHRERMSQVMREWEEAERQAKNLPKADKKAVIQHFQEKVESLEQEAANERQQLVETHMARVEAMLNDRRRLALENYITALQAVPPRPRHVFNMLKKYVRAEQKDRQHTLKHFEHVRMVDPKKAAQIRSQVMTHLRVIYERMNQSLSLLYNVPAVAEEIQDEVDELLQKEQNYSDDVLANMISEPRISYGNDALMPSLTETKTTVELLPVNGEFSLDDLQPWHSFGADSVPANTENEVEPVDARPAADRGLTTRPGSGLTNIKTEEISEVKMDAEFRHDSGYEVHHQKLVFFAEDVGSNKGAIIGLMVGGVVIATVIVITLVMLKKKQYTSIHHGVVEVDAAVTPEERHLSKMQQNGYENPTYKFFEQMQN", "test": "Inhibition of amyloid beta(42) aggregation (unknown origin) at 0.75 to 100 uM after 7 days by thioflavin T fluorescence method", "in_short": "(§1)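 Aβ42 at 25 mM (so in the source) in PBS, concentration set by A280 (ε 1490 M-1 cm-1), incubated quiescent at 37 °C for 7 days with compound (range 0–3200 mM as printed, from DMSO; final DMSO 5%). Samples then mixed with […] for 10 min at room temperature. Excitation 450 nm, emission 470–560 nm. Independent triplicates averaged, buffer+ThT+compound background subtracted.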"}, "[2]": {"target": "Amyloid-beta precursor protein (Homo sapiens) (UniProt P05067)", "test": "Inhibition of amyloid beta(42) aggregation (unknown origin) at 100 uM after 7 days by transmission electron microscopy", "in_short": "(§2)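 Aβ42 at 25 mM (so in the source) was incubated with compound at 37 °C for 7 days. Aliquots were adsorbed for 1 min onto carbon-coated Formvar copper grids, then blotted, washed and negatively stained for transmission electron microscopy.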"}, "[3]": {"target": "Amyloid-beta precursor protein (Homo sapiens) (UniProt P05067)", "test": "Inhibition of amyloid beta(42) aggregation (unknown origin) at 0.78 to 3200 uM after 1.5 hrs using anti-amyloid beta antibody DE2B4 by dot blot analysis", "in_short": "(§3)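 Aβ42 at 25 mM (so in the source) was incubated quiescent at 37 °C for 1.5 h across a compound concentration range (5% DMSO) and spotted on nitrocellulose. For A11, blots were blocked in PBS/0.2% Tween-20, then taken through A11 (1:4000, Hepes pH 7.0, overnight 4 °C) and anti-rabbit-HRP. For DE2B4 (total Aβ), blots were blocked in PBS-Tween/5% milk, then DE2B4 1:20,000 overnight 4 °C and anti-mouse-HRP. Read-out was chemiluminescence.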"}, "[4]": {"target": "Amyloid-beta precursor protein (Homo sapiens) (UniProt P05067)", "test": "Inhibition of amyloid beta(42) aggregation (unknown origin) at 0.78 to 3200 uM after 1.5 hrs using anti-oligomer A11 antibody by dot blot analysis", "in_short": "as §3"}, "[5]": {"target": "Amyloid-beta precursor protein (Homo sapiens) (UniProt P05067)", "test": "Inhibition of amyloid beta(42) aggregation (unknown origin) assessed as A11-positive oligomer formation at 100 uM after 0.5 to 70 hrs by kinetic study", "in_short": "(§4)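 A11 dot-blot time course. Aβ42 at 25 mM (so in the source) was incubated at 37 °C with compound at 100 mM (so in the source), 5% DMSO vehicle (5% water for the reference). Aliquots were taken at 0.5, 1.5, 5, 20, 30, 55 and 70 h, spotted on nitrocellulose, then probed with A11 and anti-rabbit-HRP. Read-out was chemiluminescence.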"}, "[6]": {"target": "Amyloid-beta precursor protein (Homo sapiens) (UniProt P05067)", "test": "Inhibition of amyloid beta(42) aggregation (unknown origin) after 7 days by thioflavin T fluorescence method", "in_short": "as §1"}, "[7]": {"target": "Amyloid-beta precursor protein (Homo sapiens) (UniProt P05067)", "test": "Inhibition of amyloid beta(42) aggregation (unknown origin) at 3200 uM after 7 days by thioflavin T fluorescence method", "in_short": "as §1"}, "[8]": {"target": "Amyloid-beta precursor protein (Homo sapiens) (UniProt P05067)", "test": "Inhibition of amyloid beta(42) aggregation (unknown origin) at 100 to 3200 uM after 7 days by transmission electron microscopy", "in_short": "as §2"}, "[9]": {"target": "Amyloid-beta precursor protein (Homo sapiens) (UniProt P05067)", "test": "Inhibition of amyloid beta(42) aggregation (unknown origin) at 100 uM after 7 days by thioflavin T fluorescence method", "in_short": "as §1"}, "[10]": {"target": "Amyloid-beta precursor protein (Homo sapiens) (UniProt P05067)", "test": "Inhibition of amyloid beta(42) aggregation (unknown origin) at 100 to 3200 uM after 1.5 hrs using anti-amyloid beta antibody DE2B4 by dot blot analysis", "in_short": "as §3"}, "[11]": {"target": "Amyloid-beta precursor protein (Homo sapiens) (UniProt P05067)", "test": "Inhibition of amyloid beta(42) aggregation (unknown origin) at 100 to 3200 uM after 1.5 hrs using anti-oligomer A11 antibody by dot blot analysis", "in_short": "as §3"}, "[12]": {"target": "Amyloid-beta precursor protein (Homo sapiens) (UniProt P05067)", "test": "Inhibition of amyloid beta(42) aggregation (unknown origin) assessed as A11-positive oligomer formation at 100 uM up to 1.5 hrs by kinetic study", "in_short": "as §4"}, "[13]": {"target": "Amyloid-beta precursor protein (Homo sapiens) (UniProt P05067)", "test": "Inhibition of amyloid beta(42) aggregation (unknown origin) at 100 uM up to 1.5 hrs by thioflavin T fluorescence-based kinetic study", "in_short": "(§5)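 In situ ThT kinetics. Aβ42 at 25 mM (so in the source) in PBS was incubated at 37 °C in sealed wells with 15 mM ThT and compound at 100 mM (so in the source), diluted 20-fold from DMSO to 5% DMSO. Fluorescence was read at intervals with excitation 450 nm and emission 470–600 nm. Background was corrected for ThT plus vehicle, with or without compound.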"}, "[14]": {"target": "Amyloid-beta precursor protein (Homo sapiens) (UniProt P05067)", "test": "Inhibition of amyloid beta(42) aggregation (unknown origin) at 100 uM after 5 hrs by thioflavin T fluorescence-based kinetic study", "in_short": "as §5"}, "[15]": {"target": "Amyloid-beta precursor protein (Homo sapiens) (UniProt P05067)", "test": "Inhibition of amyloid beta(42) aggregation (unknown origin) at 100 to 200 uM after 7 days by transmission electron microscopy", "in_short": "as §2"}},
  "note": "The source made the active and inactive calls. The calls are words filed in the database; no cut-off is given here.",
  "data": [
    {"compound": "O=C(NCCCC[C@H](NC(=O)OCc1ccccc1)C(=O)O)OCc1ccccc1", "values": [
      {"measurement": "inhibition", "setting": "[1]", "value": "inactive"},
      {"measurement": "inhibition", "setting": "[2]", "value": "inactive"},
      {"measurement": "inhibition", "setting": "[3]", "value": "inactive"},
      {"measurement": "inhibition", "setting": "[4]", "value": "inactive"},
      {"measurement": "inhibition", "setting": "[5]", "value": "inactive"}
    ]},
    {"compound": "CNc1ccc(C(=O)N[C@@H](CCCCNC(=O)OCc2ccccc2)C(=O)O)cc1", "values": [
      {"measurement": "inhibition", "setting": "[6]", "value": "Dose-dependent effect"},
      {"measurement": "inhibition", "setting": "[7]", "value": "Active"},
      {"measurement": "inhibition", "setting": "[8]", "value": "Active"},
      {"measurement": "inhibition", "setting": "[5]", "value": "inactive"}
    ]},
    {"compound": "O[C@H]1[C@H](O)[C@@H](O)[C@H](O)[C@@H](O)[C@@H]1O", "values": [
      {"measurement": "inhibition", "setting": "[5]", "value": "inactive"}
    ]},
    {"compound": "O=C(NCCCC[C@H](NC(=O)OCc1ccccc1)C(=O)ON1C(=O)CCC1=O)OCc1ccccc1", "values": [
      {"measurement": "inhibition", "setting": "[6]", "value": "Dose-dependent effect"},
      {"measurement": "inhibition", "setting": "[9]", "value": "Active"},
      {"measurement": "inhibition", "setting": "[10]", "value": "Active"},
      {"measurement": "inhibition", "setting": "[11]", "value": "Active"},
      {"measurement": "inhibition", "setting": "[5]", "value": "Active"},
      {"measurement": "inhibition", "setting": "[12]", "value": "Active"},
      {"measurement": "inhibition", "setting": "[13]", "value": "Active"},
      {"measurement": "inhibition", "setting": "[14]", "value": "inactive"}
    ]},
    {"compound": "CC(C)(C)OC(=O)N[C@@H](CCCCNC(=O)OCc1ccccc1)C(=O)ON1C(=O)CCC1=O", "values": [
      {"measurement": "inhibition", "setting": "[6]", "value": "Dose-dependent effect"},
      {"measurement": "inhibition", "setting": "[9]", "value": "Active"},
      {"measurement": "inhibition", "setting": "[15]", "value": "Active"},
      {"measurement": "inhibition", "setting": "[10]", "value": "Active"},
      {"measurement": "inhibition", "setting": "[11]", "value": "Active"},
      {"measurement": "inhibition", "setting": "[5]", "value": "Active"},
      {"measurement": "inhibition", "setting": "[12]", "value": "Active"},
      {"measurement": "inhibition", "setting": "[13]", "value": "Active"},
      {"measurement": "inhibition", "setting": "[14]", "value": "inactive"}
    ]},
    {"compound": "O=C(NCCCC[C@H](NC(=O)OCC1c2ccccc2-c2ccccc21)C(=O)O)OCc1ccccc1", "values": [
      {"measurement": "inhibition", "setting": "[2]", "value": "inactive"},
      {"measurement": "inhibition", "setting": "[3]", "value": "inactive"},
      {"measurement": "inhibition", "setting": "[4]", "value": "inactive"},
      {"measurement": "inhibition", "setting": "[5]", "value": "inactive"}
    ]}
  ]
}
